Results from ChEMBL document CHEMBL1777798, “Novel fungicidal benzylsulfanyl-phenylguanidines” (Bioorg Med Chem Lett, 2011).
Values after ≈ are worked out from the molar mass of the structure shown.

What was measured:
Candida albicans [1] = assay: Fungicidal activity against Candida albicans SC5314 assessed as biofilm eradication after 24 hrs; assay type: functional
Candida albicans [2] = assay: Fungicidal activity against Candida albicans SC5314 assessed as concentration required to less than 0.1% survival of organism after 2 hrs; assay type: functional; conditions: SC5314, 2 h
Procedure, shortened: (§1)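 C. albicans SC5314 or C. glabrata BG2 exposed to compounds. Cells then washed and plated on YPD (1% yeast extract, 2% peptone, 2% glucose) for CFU counts. MFC = minimal concentration leaving <0.1% survival relative to DMSO control.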

Nakaseomyces glabratus = assay: Fungal activity against Candida glabrata BG2 assessed as concentration required to less than 0.1% survival of organism after 2 hrs; assay type: functional; conditions: BG2, 2 h; procedure, shortened: as §1
[3] = Antimicrobial activity against mixed Candida albicans SC5314/Staphylococcus epidermidis assessed as biofilm eradication after 24 hrs; assay type: functional
Procedure, shortened: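 Mixed biofilm of C. albicans SC5314 and S. epidermidis (50/50). Overnight cultures suspended in 1/20 TSB at OD590 0.5 and mixed. 24 h adhesion, planktonic cells removed, then 48 h growth in fresh 1/20 TSB. Mature biofilms exposed 24 h to compound in PBS. Biomass read by crystal violet staining. BEC50 = concentration eradicating 50% of biofilm.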

[4] = Toxicity in glp-4delta sek-1 delta double mutant Caenorhabditis elegans model assessed as survival at 50 uM after 11 days relative to day 0; assay type: organism-based; conditions: in vivo
Procedure, shortened: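 glp-4Δsek-1Δ C. elegans grown on NGM/OP50 E. coli plates to L4 and washed in M9 buffer (with cholesterol and kanamycin). 40–50 worms per well in 1 mL M9 with compound at 50 μM or DMSO (0.5%) control. Survival counted daily, relative to day 0. Mean ±SEM of duplicates; experiments run at least twice.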

Candida albicans [5] = assay: Fungicidal activity against Candida albicans SC5314-infected Caenorhabditis elegans L4 larvae model assessed as survival of worms at 60 uM after 5 days relative to day 0; assay type: functional
Procedure, shortened: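 C. elegans L4 larvae fed 4 h on YPD agar lawns of C. albicans SC5314 (overnight culture spread, 16 h at 37 °C). Worms washed in M9 buffer and incubated with compound at 60 μM or DMSO control. Living worms counted daily; % survival relative to day 0. Mean ±SEM of duplicates; experiments run at least twice.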

Row | SMILES | BBC50 (Candida albicans [1]) [µM] | MFC (Candida albicans [2]) [µM] | MFC (Nakaseomyces glabratus) [µM] | BBC50 [3] [µM] | survival at 264 h, 50 µM [4] [%] | survival at 60 µM (Candida albicans [5]) [%]
1 | OC(Cn1cncn1)(Cn1cncn1)c1ccc(F)cc1F [FLUCONAZOLE] | >240 | > 100 | > 100 | >240 |  | 
2 | Clc1ccc(CSc2cccc(N=C(NC3CCCCC3)NC3CCCCC3)c2)cc1 |  | 5 (≈ 2.28 µg/mL) | 5 (≈ 2.28 µg/mL) |  | 19 | 18.5
3 | N=C(N)Nc1ccccc1SCc1ccc(Cl)cc1 |  | > 100 | > 100 |  |  | 
4 | Brc1cc(Br)cc(CSc2ccc(N=C(NC3CCCCC3)NC3CCCCC3)cc2)c1 |  | 5 (≈ 2.9 µg/mL) | 5 (≈ 2.9 µg/mL) |  | 51 | 49
5 | N=C(N)Nc1ccc(SCc2ccc(Cl)cc2)cc1 |  | 50 (≈ 14.6 µg/mL) | 50 (≈ 14.6 µg/mL) |  |  | 
6 | Clc1ccc(CSc2ccc(N=C(NC3CCCCC3)NC3CCCCC3)cc2)cc1 |  | > 100 | > 100 |  |  | 
7 | N=C(N)Nc1ccccc1SCc1cc(Br)cc(Br)c1 |  | 50 (≈ 20.8 µg/mL) | 50 (≈ 20.8 µg/mL) |  |  | 
8 | Clc1ccc(CSc2ccccc2N=C(NC2CCCCC2)NC2CCCCC2)cc1 |  | > 100 | 50 (≈ 22.8 µg/mL) |  |  | 
9 | Brc1cc(Br)cc(CSc2cccc(N=C(NC3CCCCC3)NC3CCCCC3)c2)c1 |  | 5 (≈ 2.9 µg/mL) | 5 (≈ 2.9 µg/mL) |  | 33 | 55.5
10 | N=C(N)NC(=N)Nc1ccc(SCc2ccc(Cl)cc2)cc1 |  | 50 (≈ 16.7 µg/mL) | 50 (≈ 16.7 µg/mL) |  |  | 
11 | N=C(N)NC(=N)Nc1ccc(SCc2cc(Br)cc(Br)c2)cc1 |  | > 100 | > 100 |  |  | 
12 | N=C(N)Nc1cccc(SCc2ccc(Cl)cc2)c1 |  | 100 (≈ 29.2 µg/mL) | 100 (≈ 29.2 µg/mL) |  |  | 
13 | Cl.N=C(N)NC(=N)Nc1cccc(SCc2cc(Br)cc(Br)c2)c1 |  | 5 | 10 | 55 | 5 | 15.4
14 | N=C(N)Nc1ccc(SCc2cc(Br)cc(Br)c2)cc1 |  | 50 (≈ 20.8 µg/mL) | 50 (≈ 20.8 µg/mL) |  |  | 
15 | Nc1ccccc1SCc1ccc(Cl)cc1 |  | > 100 | > 100 |  |  | 
16 | N=C(N)Nc1cccc(SCc2cc(Br)cc(Br)c2)c1 |  | 50 (≈ 20.8 µg/mL) | 50 (≈ 20.8 µg/mL) |  |  | 
17 | N=C(N)NC(=N)Nc1cccc(SCc2ccc(Cl)cc2)c1 |  | 50 (≈ 16.7 µg/mL) | 50 (≈ 16.7 µg/mL) |  |  | 
18 | Brc1cc(Br)cc(CSc2ccccc2N=C(NC2CCCCC2)NC2CCCCC2)c1 |  | 5 (≈ 2.9 µg/mL) | 50 (≈ 29 µg/mL) |  |  | 
19 | Nc1ccc(SCc2cc(Br)cc(Br)c2)cc1 |  | > 100 | > 100 |  |  | 
20 | Nc1ccccc1SCc1cc(Br)cc(Br)c1 |  | > 100 | > 100 |  |  | 
21 | Nc1ccc(SCc2ccc(Cl)cc2)cc1 |  | > 100 | > 100 |  |  | 
